Measurements: PMC3772679 (The European journal of neuroscience, 2012)
Like-named read-outs stand apart in the source and are kept apart here.

Experiments:
[1] = tested on: PC GABAA receptor (β1-subunit-containing); test: Loreclezole inhibition of GABA-mediated current in cultured Purkinje cells; assay type: cell-based, rat; details: 30 µM
Outline: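 Cerebellar neurons plated on glass coverslips (2.8 × 10^5 cells), kept at 37 °C in 5% CO2 and recorded after 10–14 days in vitro. 1 s pulses of 20 µM GABA every 30 s until baseline stable; 30 µM test compound (DMSO stock diluted in saline) applied by local perfusion for 30 s, then kept through three more GABA pulses. 1 mM GABA given at end of recording. n = individual cells; mean ± SEM.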

[2] = molecular target: GABAA receptors composed of α1β3γ2; details: heterologous expression systems; ref Belelli et al., 2003; cited from earlier work
[3] = tested on: PC GABAA receptor (GABAergic IPSC in Purkinje neurons); assay type: cell-based, mouse; details: for IPSC decay time constant in the presence of etomidate: 3 µM, 10 min

Cl/C(=C\n1cncn1)c1ccc(Cl)cc1Cl [loreclezole]
Initial reduction in GABA-mediated current ([1]; 30 s pre-application, 20 µM GABA pulses): 30% | Maximal decrease in GABA-mediated current with subsequent pulses of GABA ([1]; 20 µM GABA pulses every 30 s, n = 4): 65.5 ± 6.8%

CCOC(=O)c1cncn1[C@H](C)c1ccccc1 [Etomidate]
EC50 [2]: 4 µM | IPSC decay time constant in the presence of etomidate ([3]; slices 3 h after CA/CPR, P < 0.05 vs sham): 534.5 ± 42.3 ms | IPSC decay time constant in the presence of etomidate ([3]; slices from control sham-operated mice): 837 ± 128 ms

picrotoxin
Effect on outward GABAergic IPSC in Purkinje neurons ([3]; data not shown): blocked
